What all share (type): binding
In test [1] the target is T1, P450cam (cytochrome P450cam), WT (Pseudomonas putida, UniProt P00183, C335A).
T1 sequence (P00183 2-415 C335A): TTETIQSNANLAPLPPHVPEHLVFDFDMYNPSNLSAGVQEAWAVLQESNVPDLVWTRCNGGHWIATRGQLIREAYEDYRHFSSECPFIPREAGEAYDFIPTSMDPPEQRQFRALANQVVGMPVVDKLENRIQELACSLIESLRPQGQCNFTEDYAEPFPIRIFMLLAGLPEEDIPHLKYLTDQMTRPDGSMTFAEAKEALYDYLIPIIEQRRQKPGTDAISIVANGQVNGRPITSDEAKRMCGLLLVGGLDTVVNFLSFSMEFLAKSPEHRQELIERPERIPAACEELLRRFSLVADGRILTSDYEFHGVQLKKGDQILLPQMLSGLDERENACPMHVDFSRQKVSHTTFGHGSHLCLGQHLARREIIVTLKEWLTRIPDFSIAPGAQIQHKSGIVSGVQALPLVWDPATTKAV
Nature of the test: constant-volume visible difference spectrophotometric titration. The essentials:
(§1)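 Substrate-bound protein solution was exchanged into substrate-free solution at the same protein concentration, and visible difference spectra were recorded. KD was obtained by fitting to a single-site binding model. This method applied to the camphor-analogue test compounds.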

The target in test [2] is T2, P450cam (cytochrome P450cam), WT (Pseudomonas putida, UniProt P00183, C335A/Y97F).
T2 sequence (P00183 2-415 Y97F/C335A): T1 sequence (P00183 2-415 C335A)
The test is described as above. The method, boiled down:
as §1

The target of test [3] is T2, P450cam (cytochrome P450cam), WT. The experiment in a line: visible spectrophotometric titration.
Test [4] addresses T1, P450cam (cytochrome P450cam), WT. The experiment in a line: visible spectrophotometric titration.

Each structure is given as a SMILES string.

These results are taken from PMC5816979 (Biochemistry, 2017).

The term Kd denotes the equilibrium constant for the complex coming apart. A high value points to lower affinity. On to `CC1(C)C2CCC1(C)C(O)C2` (racemic) [isoborneol], for which the Kd in test [1] came to 10.9 ± 3.4 µM; in test [2], 1.2 ± 0.3 µM.

Consider `CC12CCC(CC1)C2(C)C` [camphane], for which the Kd in test [1] was determined as 18.7 ± 2.5 µM; in test [2], 10.7 ± 3.3 µM.

Regarding `CC1(C)[C@@H]2CC[C@@]1(C)C(=O)C2` [d-camphor], the Kd in test [3] is 3.5 ± 0.6 µM; in test [4], 1.8 ± 0.8 µM.
